Measurements from different studies.
Target: Muscle, skeletal receptor tyrosine-protein kinase (MUSK, Homo sapiens, UniProt O15146)
One construct used (O15146 24-869): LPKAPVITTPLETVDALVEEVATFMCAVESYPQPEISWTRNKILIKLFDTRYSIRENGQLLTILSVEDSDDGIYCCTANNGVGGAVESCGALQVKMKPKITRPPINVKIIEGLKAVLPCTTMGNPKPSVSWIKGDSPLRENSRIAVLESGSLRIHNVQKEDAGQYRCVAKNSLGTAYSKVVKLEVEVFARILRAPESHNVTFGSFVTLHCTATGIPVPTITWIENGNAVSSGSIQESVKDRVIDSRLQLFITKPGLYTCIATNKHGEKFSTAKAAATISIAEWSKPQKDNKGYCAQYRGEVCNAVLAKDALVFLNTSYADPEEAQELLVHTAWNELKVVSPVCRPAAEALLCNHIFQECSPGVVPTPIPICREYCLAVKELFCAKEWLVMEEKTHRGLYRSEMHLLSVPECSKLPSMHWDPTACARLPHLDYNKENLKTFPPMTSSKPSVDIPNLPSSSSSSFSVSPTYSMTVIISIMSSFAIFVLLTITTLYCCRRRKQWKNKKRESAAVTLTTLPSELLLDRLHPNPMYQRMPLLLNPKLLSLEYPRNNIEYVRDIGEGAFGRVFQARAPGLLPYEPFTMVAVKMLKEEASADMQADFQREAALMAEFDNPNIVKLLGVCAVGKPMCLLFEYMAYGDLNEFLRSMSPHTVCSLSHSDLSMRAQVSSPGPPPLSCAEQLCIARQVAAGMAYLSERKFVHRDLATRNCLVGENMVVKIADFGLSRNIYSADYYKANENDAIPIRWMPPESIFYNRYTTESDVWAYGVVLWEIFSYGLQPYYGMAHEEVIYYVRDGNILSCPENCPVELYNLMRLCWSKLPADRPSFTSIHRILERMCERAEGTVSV

Cc1sc(C(=O)NC2COC2)cc1-n1cc(NC(=O)Nc2c(F)cccc2Cl)cn1
remaining activity (enzyme activity; inhibitor; 10 µM): 103%

CCC(=N\O)/C(C)=C/c1ccc(F)cc1
remaining binding (cell-free assay; competition with immobilised ligand; 1 µM): 90%

Nc1ncnc2occ(-c3ccc(NC(=O)Nc4cc(C(F)(F)F)ccc4F)cc3)c12
remaining signal (cell-free assay; inhibitor; 20 µM): 0%

O=C(Nc1cccnn1)N1CC(C/C=C/c2cncc(Oc3ccc(C(F)(F)F)cn3)n2)C1
remaining binding (cell-free assay; competition with immobilised ligand; 1 µM): 97%

CC(C)(C)c1nc2c(s1)c1nc(N)ncc1c1ccc(NS(=O)(=O)c3c(F)cccc3F)c(F)c12
remaining activity (enzyme activity; inhibitor; radiometric; 1 µM): 80%

CC(=O)N1CCC(c2ccc(C(=O)NC(=N)N)cc2C(F)(F)F)CC1
remaining binding (cell-free assay; competition with immobilised ligand; 1 µM): 100%

CCCOc1ccc(OC)c(F)c1C(=O)c1ccc(C(=O)N[C@@H]2CNC[C@H]2NC(=O)c2ccc3[nH]ncc3c2)cc1
remaining activity (enzyme activity; inhibitor; 10 µM): -1%

CCN(CC)c1ccc(C2=NNC(=O)CC2C)cc1[N+](=O)[O-] (stereo not shown)
remaining activity (enzyme activity; inhibitor; 10 µM): 85%

CN(C)C(=O)Cn1cc(-c2nc(C3(c4ccc(-c5cnc(N)nc5)cc4)CC3)no2)cn1
remaining binding (cell-free assay; competition with immobilised ligand; 1 µM): 100%

O=C1Nc2ccc(Cl)cc2C1=Cc1cc(Cl)c(O)c(Cl)c1
remaining signal (cell-free assay; 0.5 µM): 65.5%

COc1cc2ncnc(Nc3ccc(Oc4ccccc4)cc3C)c2cc1OC
inhibition (enzyme activity; inhibitor; 1 µM): 4%

Cc1cnc(NC2CCOCC2)nc1-n1cnc(C(=O)NC(CN)c2cc(F)cc(Cl)c2)c1 (stereo not shown)
remaining activity (enzyme activity; inhibitor; radiometric; 1 µM): 97%

O=C(Nc1cnn(-c2csc(C(=O)NC3COC3)c2)c1)Nc1ccccc1Cl
remaining activity (enzyme activity; inhibitor; 5 µM): 94.5%

CNC(=O)c1cc(Oc2ccc(NC(=O)Nc3ccc(Cl)c(C(F)(F)F)c3)cc2)ccn1
inhibition (enzyme activity; inhibitor; 10 µM): 100%

Cc1ccc(C(=O)NCc2ccsc2)cc1C#Cc1cn(C(C)C)c2ncnc(N)c12
activity vs control (enzyme activity; inhibitor; 1 µM): 73%

CN1CC(Oc2cnc(C#N)cc2-c2ccn3nc(NC(=O)C4CC4)cc3c2)C1
inhibition (enzyme activity; inhibitor; 1 µM): 6%

NS(=O)(=O)c1cc(NC(=O)Cc2ccccc2)ccc1Oc1cccc(Cl)c1
remaining binding (cell-free assay; competition with immobilised ligand; 1 µM): 100%

Cc1ccc(C(=O)Nc2ccc(CN3CCN(C)CC3)c(C(F)(F)F)c2)cc1C#Cc1cnc2cccnn12
remaining activity (enzyme activity; inhibitor; 23.5 nM): 8%

CS(=O)(=O)NCC[C@H](NC(=O)c1cncc2c1cnn2-c1ccc(F)cc1)c1ccnc(S(C)(=O)=O)c1
remaining binding (cell-free assay; competition with immobilised ligand; 1 µM): 100%

CNC(=O)c1cc2c(Oc3ccc(NC(=O)C4(C(=O)Nc5ccc(F)cc5)CC4)cc3)ccnc2cc1OC
inhibition (enzyme activity; inhibitor; radiometric; 1 µM): 70%

Cc1ccc(Nc2nccc(N(C)c3ccc4c(C)n(C)nc4c3)n2)cc1S(N)(=O)=O
inhibition (enzyme activity; inhibitor; 10 µM): 97%

COc1cc2c(N3CCN(C(=O)Nc4ccc(OC(C)C)cc4)CC3)ncnc2cc1OCCCN1CCCCC1
remaining signal (cell-free assay; 0.5 µM): 99.6%

CC(=O)Nc1c(C(C)=O)c(=O)n(C)c2nc(-c3ccc(Cl)cc3Cl)c(-c3ccc(Cl)cc3)cc12
remaining binding (cell-free assay; competition with immobilised ligand; 1 µM): 100%

N#CCCc1ccc2c(c1)-c1[nH]c3ccc([N+](=O)[O-])cc3c1CC(=O)N2
remaining signal (cell-free assay; 0.5 µM): 63%

CCN(CC)CCNC(=O)c1c(C)[nH]c(/C=C2\C(=O)Nc3ccc(F)cc32)c1C
inhibition (enzyme activity; inhibitor; 0.3 µM): 98%
